Measurements from ChEMBL document CHEMBL6096655, “Discovery of a novel, selective CK2 inhibitor class with an unusual basic scaffold” (Eur J Med Chem, 2025).

Assays:
[1] = Upregulation of PARP cleavage in human U-937 cells by measuring signal 2 at 15 uM measured after 48 hrs by immunoblot analysis; type: functional
Method in brief: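 U937 lymphoma cells grown in RPMI with 2 mM L-glutamine, 1 % pen/strep and 10 % FCS; exposed to compound or DMSO solvent control for 48 h. Total cellular proteins harvested and immunoblotted with an antibody against phosphorylated CK2-substrate motifs and for PARP. Read-out is the densitometric ratio of cleaved to uncleaved PARP signal. Representative of two independent experiments.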

[2] = biological target: Mitogen-activated protein kinase 12 (Homo sapiens) (UniProt P53778); test: Inhibition of human recombinant MAPK12 at 2 uM by Eurofins kinase assay relative to control
Chain of Mitogen-activated protein kinase 12 (Homo sapiens) (P53778 whole entry): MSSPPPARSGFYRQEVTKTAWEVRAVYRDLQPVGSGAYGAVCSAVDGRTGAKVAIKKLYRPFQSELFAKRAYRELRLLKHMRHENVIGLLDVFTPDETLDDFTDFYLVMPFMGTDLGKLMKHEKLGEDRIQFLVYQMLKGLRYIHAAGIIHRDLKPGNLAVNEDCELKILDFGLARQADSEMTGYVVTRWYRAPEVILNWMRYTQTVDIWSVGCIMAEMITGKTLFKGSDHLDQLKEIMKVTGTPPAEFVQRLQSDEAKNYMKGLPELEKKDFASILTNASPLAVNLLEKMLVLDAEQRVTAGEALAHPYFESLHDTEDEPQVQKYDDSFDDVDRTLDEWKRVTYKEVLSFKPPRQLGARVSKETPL

Clc1ccc(N2CCN(c3ncnc4sc5c(c34)CCNC5)CC2)cc1.O=C(O)C(F)(F)F
Activity [1]: 72% | inhibition [2]: 5%
